Here are results for six molecules from ChEMBL document CHEMBL1828622, “Structure-based design and synthesis of 1,3-oxazinan-2-one inhibitors of 11β-hydroxysteroid dehydrogenase type 1” (J Med Chem, 2011).

Data set [1] is described as follows: AUC (infinity) in rat at 10 mg/kg, po. The data set is classed as ADME, organism-based. The arrangement: time infinity, dose 10 mg/kg, route oral. The following applies: plasma. Put shortly: (§1)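 Rat pharmacokinetics after single iv dose of 2 mg/kg and oral dose of 10 mg/kg; oral vehicle differs by compound: 10% ethanol/10% Tween 80 (polysorbate 80)/80% PEG 400 solution, the same with 1% DMSO, or 0.5% methyl cellulose in deionized water suspension. Readouts: oral AUC(inf), oral t1/2, iv clearance, oral bioavailability F.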

Data set [2] in a line: AUC (infinity) in dog at 2 mg/kg, po. More on the design: time infinity, dose 2 mg/kg, route oral. In kind it is ADME, organism-based, Canis lupus familiaris. Conditions: plasma.
Data set [3] in a line: AUC (infinity) in cynomolgus monkey at 2 mg/kg, po. Conditions: plasma. In kind it is ADME, organism-based, Macaca fascicularis. The arrangement: time infinity, dose 2 mg/kg, route oral.
Data set [4] can be described thus: Oral bioavailability in rat at 10 mg/kg. The following applies: in vivo. In kind it is ADME, organism-based. The gist of the method: as §1
Data set [5] can be described thus: Oral bioavailability in dog at 2 mg/kg. In kind it is ADME, organism-based, Canis lupus familiaris. Conditions: in vivo.
Data set [6] is described as follows: Oral bioavailability in cynomolgus monkey at 2 mg/kg. In kind it is ADME, organism-based, Macaca fascicularis. Conditions: in vivo.
Data set [7] is described as follows: Biodistribution in mouse liver at 30 mg/kg, po administered as single dose measured after 1 hr by LC-MS/MS method. The data set is classed as ADME, organism-based. The following applies: read-out: Drug uptake. More on the design: dose 30 mg/kg, route oral. Put shortly: (§2)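 Mice (n = 3) given single oral 30 mg/kg dissolved in 10% ethanol/10% Tween 80/80% PEG 400; tissues collected at sacrifice at 1, 4 and 8 h, snap frozen, later thawed and homogenized in 0.05 M BES pH 7; compound extracted into acetonitrile and quantified by LC-MS/MS against standard curves prepared separately in each tissue matrix.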

A short description of data set [8]: Biodistribution in mouse liver at 30 mg/kg, po administered as single dose measured after 4 hrs by LC-MS/MS method. The data set is classed as ADME, organism-based. The arrangement: dose 30 mg/kg, route oral. Conditions: read-out: Drug uptake. The gist of the method:
as §2

Data set [9] is described as follows: Biodistribution in mouse liver at 30 mg/kg, po administered as single dose measured after 8 hrs by LC-MS/MS method. The data set is classed as ADME, organism-based. The arrangement: dose 30 mg/kg, route oral. The following applies: read-out: Drug uptake. The gist of the method: as §2
Data set [10] is described as follows: Biodistribution in mouse adipose tissue at 30 mg/kg, po administered as single dose measured after 1 hr by LC-MS/MS method. The arrangement: dose 30 mg/kg, route oral. Conditions: read-out: Drug uptake. The data set is classed as ADME, organism-based. Put shortly: as §2
Data set [11] in a line: Biodistribution in mouse adipose tissue at 30 mg/kg, po administered as single dose measured after 4 hrs by LC-MS/MS method. Conditions: read-out: Drug uptake. More on the design: dose 30 mg/kg, route oral. The data set is classed as ADME, organism-based. The gist of the method:
as §2

Data set [12] in a line: Biodistribution in mouse adipose tissue at 30 mg/kg, po administered as single dose measured after 8 hrs by LC-MS/MS method. In kind it is ADME, organism-based. More on the design: dose 30 mg/kg, route oral. Conditions: read-out: Drug uptake. Put shortly:
as §2

Data set [13] in a line: Biodistribution in mouse plasma at 30 mg/kg, po administered as single dose measured after 1 hr by LC-MS/MS method. The data set is classed as ADME, organism-based. The following applies: read-out: Drug uptake. The arrangement: dose 30 mg/kg, route oral. The gist of the method: as §2
The nature of data set [14]: Biodistribution in mouse plasma at 30 mg/kg, po administered as single dose measured after 4 hrs by LC-MS/MS method. The data set is classed as ADME, organism-based. The arrangement: dose 30 mg/kg, route oral. Conditions: read-out: Drug uptake. Put shortly: as §2
Data set [15] in a line: Biodistribution in mouse plasma at 30 mg/kg, po administered as single dose measured after 8 hrs by LC-MS/MS method. The following applies: read-out: Drug uptake. The data set is classed as ADME, organism-based. More on the design: dose 30 mg/kg, route oral. Put shortly: as §2

In general, AUC(0-inf) refers to total exposure, with the tail of the curve extrapolated. Usually bioavailability stands for dose-corrected exposure relative to a reference, in per cent.

For the molecule `C[C@@H](c1ccc(-c2ccc(F)cc2F)cc1)N1CC[C@](CCO)(c2ccc(F)cc2)OC1=O`, the area under the curve AUC(0-inf) in data set [1] worked out at 3870 ng·h/mL; in [2], 584 ng·h/mL; in [3] it was 1500 ng·h/mL. For the same molecule, the bioavailability in data set [4] came to 94%; in data set [5] it was 16%; in data set [6], 26%. In addition, the concentration at 1 h in data set [7] was determined as 15300 ng/mL; in data set [10], 5520 ng/mL; in data set [13] it was 5930 ng/mL. Also, the concentration at 4 h in data set [8] stood at 9810 ng/mL; in data set [11] it was 3160 ng/mL; in data set [14], 3260 ng/mL. The concentration at 8 h in [9] was 1900 ng/mL; in [12] it was 632 ng/mL; in [15], 573 ng/mL.

On to `C[C@@H](c1ccc(-c2ccc(F)cc2)cc1)N1CC[C@](CCCO)(c2ccccc2)OC1=O`, for which the total exposure AUC(0-inf) in data set [1] was found to be 450 ng·h/mL. For the same molecule, the bioavailability in data set [4] came to 23%.

In data set [1], `Cc1cccc(N2CCC(C)(c3ccccc3)OC2=O)c1` (single isomer, unassigned; isomer 1) returned an AUC(0-inf) of 99 ng·h/mL. In addition, the bioavailability in data set [4] came to 4%.

`O=C1OC(CCO)(c2ccccc2)CCN1c1cccc(-c2ccc(F)cc2F)c1` (stereo not given) displayed a total exposure AUC(0-inf) in [1] of 1040 ng·h/mL. The bioavailability in [4] came out at 44%.

In [1], `C[C@@H](c1ccc(-c2ccc(F)cc2)cc1)N1CC[C@](CCO)(c2ccc(F)cc2)OC1=O` displayed an AUC(0-inf) of 3170 ng·h/mL. Moreover, in data set [4], the bioavailability is 83%.

Turning to `C[C@@H](c1ccc(-c2ccc(F)cc2F)cc1)N1CC[C@](CCCO)(c2ccccc2)OC1=O`, in [1], the AUC(0-inf) came out at 915 ng·h/mL. Moreover, the bioavailability in data set [4] is 19%.
